Laboratory results: ChEMBL document CHEMBL5370587, “Fungal Anthraquinone Photoantimicrobials Challenge the Dogma of Cationic Photosensitizers” (J Nat Prod, 2023)

How the values were obtained:
[1] = system: Candida albicans; experiment: Antifungal activity against Candida albicans 501670 assessed as reduction in microbial growth preincubated for 60 mins under dark condition followed by 478 nm light irradiation and measured after 20 to 24 hrs by RPMI-1640 based dilution assay; details: Candida albicans, 501670, light or radiation study
[2] = system: A549; experiment: Photo index, ratio of EC50 for human A549 cells killed in the absence of light to EC50 for human A549 cells killed after irradiation; assay type: functional
Method in brief: (§1)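 SRB assay: cells seeded in Opti-MEM with 2.4% FCS, treated 24 h later with 0.3–25.0 μM, medium replaced after 24 h. Duplicate plates were irradiated with blue light (468 nm, 9.3 J/cm²) or green light (519 nm, 30.0 J/cm²), or kept dark, then held 48 h at 37 °C, 5% CO₂. EC50 from Hill fit; photoindex = EC50 dark / EC50 irradiated.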

[3] = system: Staphylococcus aureus; experiment: Antibacterial activity against Staphylococcus aureus DSM1104 assessed as reduction in microbial growth preincubated for 60 mins under dark condition followed by 530 nm light irradiation and measured after 20 to 24 hrs by muller hinton broth based dilution assay; assay type: functional; details: DSM1104, light or radiation study, time 21-25 hrs
Method in brief: (§2)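 PhotoMIC (modified EUCAST broth microdilution): 0.5 McFarland suspensions diluted 1:50 in Mueller-Hinton broth (bacteria, 2–8 × 10⁵ CFU/mL) or 1:10 in double-strength RPMI-1640 (yeast, 0.5–2.5 × 10⁵ CFU/mL); ≥10 concentrations, biological triplicates; 60 min dark preincubation, then 30 J/cm² irradiation or dark duplicate plate; 37 °C, 20–24 h; turbidity versus growth control, blanks subtracted.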

[4] = system: A549; experiment: Phototoxicity against human A549 cells assessed as reduction in cell growth preincubated with compound for 24 hrs followed by blue light irradiation at 468 nm for 7 mins 30 sec and measured after 48 hrs by SRB assay; assay type: functional, cell-based; details: A549, light or radiation study
Method in brief: (§3)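 Cells (A549 2000, AGS 2500, T24 1500 per well) seeded in Opti-MEM with 2.4% FCS. After 24 h, treated with 25.0−0.3 μM (six levels). After another 24 h, medium was replaced and cells got blue light (468±27 nm, 9.3 J/cm²). Held 48 h at 37 °C, 5% CO2, then TCA-fixed and SRB-stained, read at 540 nm. EC50 from variable-slope fit with 95% CI.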

[5] = system: Escherichia coli; experiment: Antibacterial activity against Escherichia coli DSM1103 assessed as reduction in microbial growth preincubated for 60 mins under dark condition followed by 428 nm light irradiation and measured after 20 to 24 hrs by muller hinton broth based dilution assay; assay type: functional; details: DSM1103, light or radiation study, time 21-25 hrs
Method in brief: as §2

[6] = system: Candida albicans; experiment: Antifungal activity against Candida albicans 501670 assessed as reduction in microbial growth preincubated for 60 mins under dark condition followed by 530 nm light irradiation and measured after 20 to 24 hrs by RPMI-1640 based dilution assay; details: Candida albicans, 501670, light or radiation study
[7] = system: Staphylococcus aureus; experiment: Antibacterial activity against Staphylococcus aureus DSM1104 assessed as reduction in microbial growth preincubated for 60 mins under dark condition followed by 428 nm light irradiation and measured after 20 to 24 hrs by muller hinton broth based dilution assay; assay type: functional; details: DSM1104, light or radiation study, time 21-25 hrs
Method in brief: as §2

[8] = system: Candida albicans; experiment: Antifungal activity against Candida albicans 501670 assessed as reduction in microbial growth preincubated for 60 mins under dark condition followed by 428 nm light irradiation and measured after 20 to 24 hrs by RPMI-1640 based dilution assay; details: Candida albicans, 501670, light or radiation study
[9] = system: T-24; experiment: Photo index, ratio of EC50 for human T24 cells killed in the absence of light to EC50 for human T24 cells killed after irradiation; assay type: functional
Method in brief: as §1

[10] = system: Staphylococcus aureus; experiment: Antibacterial activity against Staphylococcus aureus DSM1104 assessed as reduction in microbial growth preincubated for 60 mins under dark condition and measured after 20 to 24 hrs at room temperature by muller hinton broth based dilution assay; assay type: functional; details: time 20-24 hrs
Method in brief: (§4)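 Bacteria grown overnight at 37 °C for 15−18 h in the dark, then set to 0.5 McFarland (read at 600 nm) and diluted 1:50 in Müller-Hinton broth to (2–8) × 10⁵ CFU/mL. Dark plate held at room temperature, then incubated at 37 °C. After 20−24 h, turbidity was read against the untreated growth control, with blanks subtracted. Compounds tested at ≥10 concentrations in biological triplicate.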

[11] = system: AGS; experiment: Phototoxicity against human AGS cells assessed as reduction in cell growth preincubated with compound for 24 hrs followed by blue light irradiation at 468 nm for 7 mins 30 sec and measured after 48 hrs by SRB assay; assay type: functional, cell-based; details: light or radiation study
Method in brief: as §3

[12] = system: AGS; experiment: Phototoxicity against human AGS cells assessed as reduction in cell growth preincubated with compound for 24 hrs followed by green light irradiation at 519 nm for 22 mins 23 sec and measured after 48 hrs by SRB assay; assay type: functional, cell-based; details: light or radiation study
Method in brief: (§5)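 Cells (A549 2000, AGS 2500, T24 1500 per well) seeded in Opti-MEM with 2.4% FCS and dosed 24 h later at six concentrations, 25.0−0.3 μM. After a further 24 h, fresh medium was added and cells got green light (519±33 nm, 30.0 J/cm²). Then 48 h at 37 °C, 5% CO2. Read-out by TCA fixation, SRB stain and absorbance at 540 nm. EC50 from Hill fit with 95% CI.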

[13] = system: A549; experiment: Phototoxicity against human A549 cells assessed as reduction in cell growth preincubated with compound for 24 hrs followed by green light irradiation at 519 nm for 22 mins 23 sec and measured after 48 hrs by SRB assay; assay type: functional, cell-based; details: A549, light or radiation study
Method in brief: as §5

[14] = system: Candida albicans; experiment: Antifungal activity against Candida albicans 501670 assessed as reduction in microbial growth preincubated for 60 mins under dark condition and measured after 20 to 24 hrs at room temperature by RPMI-1640 based dilution assay
[15] = system: Staphylococcus aureus; experiment: Antibacterial activity against Staphylococcus aureus DSM1104 assessed as reduction in microbial growth preincubated for 60 mins under dark condition followed by 478 nm light irradiation and measured after 20 to 24 hrs by muller hinton broth based dilution assay; assay type: functional; details: DSM1104, light or radiation study, time 21-25 hrs
Method in brief: as §2

[16] = system: AGS; experiment: Phototoxicity against human AGS cells assessed as reduction in cell growth preincubated with compound for 24 hrs under dark condition and measured after 48 hrs by SRB assay; assay type: functional, cell-based; details: light or radiation study
Method in brief: (§6)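 Dark control plate processed the same way: cells (A549 2000, AGS 2500, T24 1500 per well) in Opti-MEM with 2.4% FCS, dosed at 25.0−0.3 μM 24 h after seeding. Medium renewed after 24 h, then 48 h further at 37 °C, 5% CO2 without light. SRB read-out at 540 nm after TCA fixation. EC50 with 95% CI from variable-slope fit.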

[17] = system: T-24; experiment: Phototoxicity against human T24 cells assessed as reduction in cell growth preincubated with compound for 24 hrs under dark condition and measured after 48 hrs by SRB assay; assay type: functional, cell-based; details: T-24, light or radiation study
Method in brief: as §6

[18] = system: T-24; experiment: Phototoxicity against human T24 cells assessed as reduction in cell growth preincubated with compound for 24 hrs followed by blue light irradiation at 468 nm for 7 mins 30 sec and measured after 48 hrs by SRB assay; assay type: functional, cell-based; details: T-24, light or radiation study
Method in brief: as §3

[19] = system: A549; experiment: Phototoxicity against human A549 cells assessed as reduction in cell growth preincubated with compound for 24 hrs under dark condition and measured after 48 hrs by SRB assay; assay type: functional, cell-based; details: A549, light or radiation study
Method in brief: as §6

[20] = system: T-24; experiment: Phototoxicity against human T24 cells assessed as reduction in cell growth preincubated with compound for 24 hrs followed by green light irradiation at 519 nm for 22 mins 23 sec and measured after 48 hrs by SRB assay; assay type: functional, cell-based; details: T-24, light or radiation study
Method in brief: as §5

[21] = system: Escherichia coli; experiment: Antibacterial activity against Escherichia coli DSM1103 assessed as reduction in microbial growth preincubated for 60 mins under dark condition and measured after 20 to 24 hrs at room temperature by muller hinton broth based dilution assay; assay type: functional; details: time 20-24 hrs
Method in brief: as §4

[22] = system: Escherichia coli; experiment: Antibacterial activity against Escherichia coli DSM1103 assessed as reduction in microbial growth preincubated for 60 mins under dark condition followed by 428 to 530 nm light irradiation and measured after 20 to 24 hrs by muller hinton broth based dilution assay; assay type: functional; details: DSM1103, light or radiation study, time 21-25 hrs
Method in brief: (§7)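 Bacterial inoculum set to 0.5 McFarland (600 nm) and diluted 1:50 in Müller-Hinton broth to (2–8) × 10⁵ CFU/mL. After 60 min dark preincubation the plate received H = 30 J/cm² from LED panels (468±27, 519±33, 478±22 or 523±33 nm). Incubated at 37 °C in the dark for 20−24 h. Turbidity read against growth control, blanks subtracted. ≥10 concentrations, biological triplicate.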

[23] = system: Staphylococcus aureus; experiment: Antibacterial activity against Staphylococcus aureus DSM1104 assessed as reduction in microbial growth preincubated for 60 mins under dark condition followed by 428 to 530 nm light irradiation and measured after 20 to 24 hrs by muller hinton broth based dilution assay; assay type: functional; details: DSM1104, light or radiation study, time 21-25 hrs
Method in brief: as §7

[24] = system: Candida albicans; experiment: Antifungal activity against Candida albicans 501670 assessed as reduction in microbial growth preincubated for 60 mins under dark condition followed by 428 to 530 nm light irradiation and measured after 20 to 24 hrs by muller hinton broth based dilution assay; assay type: functional; details: Candida albicans, 501670, light or radiation study; in the assay text read “RPMI-1640” for “muller hinton broth”; time 21-25 hrs
Method in brief: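 Yeast set to 0.5 McFarland (530 nm), diluted 1:10 in double-strength RPMI-1640 to (0.5−2.5) × 10⁵ CFU/mL. Irradiated at H = 30 J/cm² after 60 min dark preincubation, then kept dark at 37 °C for 20−24 h. Growth inhibition by turbidity versus growth control, blanks subtracted. ≥10 concentrations in biological triplicate.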

Structure (SMILES)	EC50 [4]	MIC [10]	EC50 [11]	EC50 [12]	EC50 [13]	MIC [14]	EC50 [16]	EC50 [17]	EC50 [18]	EC50 [19]	EC50 [20]	MIC [21]	MIC [22]	MIC [23]	MIC [24]	further results
COc1c(O)c(O)c2c(c1O)C(=O)c1cc(C)cc(O)c1C2=O	> 25 µM	> 79 µM	> 25 µM	> 25 µM	16.2 µM	> 79 µM	> 25 µM	24.7 µM	> 25 µM	> 25 µM	11.6 µM					MIC [1]: 19.7 µM; Ratio EC50 [2]: >1.5; MIC [3]: 2.37 µM; MIC [5]: > 79 µM; MIC [6]: 39.5 µM; MIC [7]: 39.5 µM; MIC [8]: 39.5 µM; Ratio EC50 [9]: 2.1; MIC [15]: 4.74 µM
Cc1cc(O[C@@H]2O[C@H](CO)[C@@H](O)[C@H](O)[C@H]2O)c2c(c1)C(=O)c1cc(O)cc(O)c1C2=O	> 25 µM	> 115 µM	> 25 µM			> 115 µM	> 25 µM	> 25 µM	> 25 µM	> 25 µM		> 115 µM	> 115 µM	> 115 µM	> 115 µM	
Cc1cc(O[C@@H]2O[C@H](CO)[C@@H](O)[C@H](O)[C@H]2O)c2c(c1)C(=O)c1cc(O[C@@H]3O[C@H](CO)[C@@H](O)[C@H](O)[C@H]3O)cc(O)c1C2=O	> 25 µM	> 84 µM	> 25 µM			> 84 µM	> 25 µM	> 25 µM	> 25 µM	> 25 µM		> 84 µM	> 84 µM	> 84 µM	> 84 µM	
COc1c(O)c(O)c2c(c1O)C(=O)c1cc(C)cc(O[C@@H]3O[C@H](CO)[C@@H](O)[C@H](O)[C@H]3O)c1C2=O	> 25 µM	> 105 µM	> 25 µM	> 25 µM	> 25 µM	> 105 µM	> 25 µM	> 25 µM	> 25 µM	> 25 µM	> 25 µM	> 105 µM	> 105 µM	> 105 µM	> 105 µM	
